Measurements: ChEMBL document CHEMBL1131108, “Phenothiazine inhibitors of trypanothione reductase as potential antitrypanosomal and antileishmanial drugs” (J Med Chem, 1998)

What was measured:
Trypanothione reductase [1] = molecular target: T1, Trypanothione reductase (Trypanosoma cruzi, UniProt P28593); test: Inhibitory activity against recombinant Trypanosoma cruzi (Trypanosoma cruzi) Trypanothione reductase; details: read-out: I50
How it was run: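 Recombinant T. cruzi TR, overexpressed in E. coli JM109 and homogeneous by SDS-PAGE, was used at about 0.3 µg/mL. Assay at 25 °C in 0.02 M HEPES pH 7.25 with 0.15 M KCl, 1 mM EDTA, 0.12 mM trypanothione disulfide and 0.1 mM NADPH, read at 340 nm. I50 came from nonlinear least-squares fitting of velocity versus inhibitor concentration using the linear competitive inhibition equation.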

Mus musculus [2] = organism: Mus musculus; test: Effective dose against Trypanosoma cruzi (Trypanosoma cruzi) trypomastigotes in mouse peritoneal macrophages; assay type: functional; details: read-out: ED50 (the source's name)
Trypanosoma brucei [3] = test: Effective dose against Trypanosoma brucei) bloodstream form trypomastigotes; details: read-out: ED50 (the source's name)
Trypanothione reductase [4] = molecular target: T1, Trypanothione reductase; test: Inhibitory activity against recombinant Trypanosoma cruzi (Trypanosoma cruzi) Trypanothione reductase (linear competitive type)
[5] = molecular target: T2, Glutathione reductase, mitochondrial (Homo sapiens, UniProt P00390); test: Inhibitory activity against human erythrocyte glutathione reductase; '*' indicates No inhibition
T2 sequence (P00390 whole entry): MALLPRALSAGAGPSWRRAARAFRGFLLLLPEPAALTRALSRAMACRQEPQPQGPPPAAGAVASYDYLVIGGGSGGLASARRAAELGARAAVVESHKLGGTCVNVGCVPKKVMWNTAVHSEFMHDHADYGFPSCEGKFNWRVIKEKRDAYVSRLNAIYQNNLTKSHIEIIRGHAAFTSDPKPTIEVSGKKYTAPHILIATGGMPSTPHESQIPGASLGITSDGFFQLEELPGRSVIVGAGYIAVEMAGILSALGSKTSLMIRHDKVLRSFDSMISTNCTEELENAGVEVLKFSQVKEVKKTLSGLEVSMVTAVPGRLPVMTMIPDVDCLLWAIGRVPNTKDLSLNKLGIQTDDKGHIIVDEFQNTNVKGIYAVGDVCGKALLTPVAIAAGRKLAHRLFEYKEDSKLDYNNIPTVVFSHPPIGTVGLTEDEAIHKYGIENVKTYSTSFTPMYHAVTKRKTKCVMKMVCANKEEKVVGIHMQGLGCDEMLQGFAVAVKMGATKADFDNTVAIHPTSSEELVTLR
How it was run: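 Enzyme was isolated from human erythrocytes and assayed spectrophotometrically at 340 nm under literature conditions. Compounds were tested up to 1 mM, or 0.1 mM where solubility was limited.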

Mus musculus [6] = organism: Mus musculus; test: Effective dose against Leishmania donovani (Leishmania donovani) amastigotes in mouse peritoneal macrophages; assay type: functional; details: read-out: ED50 (the source's name)
How it was run: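 Mouse peritoneal macrophages kept on chamber slides in RPMI 1640 with 10% heat-inactivated foetal calf serum, 37 °C, 5% CO2, and infected with L. donovani MHOM/ET/69/L82 amastigotes taken from infected hamster spleens. After 24 h, compounds were added in a 3-fold dilution series in quadruplicate for 5 days. Slides were methanol-fixed and Giemsa-stained, then scored for the proportion of infected macrophages.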

Trypanosoma brucei [7] = test: Effective dose against Trypanosoma brucei) bloodstream form trypomastigotes in HMI-9 medium; details: read-out: ED50 (the source's name)
Mus musculus [8] = organism: Mus musculus; test: Effective dose against Trypanosoma uM; assay type: functional
Mus musculus [9] = organism: Mus musculus; test: Effective dose against Trypanosoma cruzi (Trypanosoma cruzi) trypomastigotes in mouse peritoneal macrophages; Toxic to the macrophages; assay type: functional, organism-based
How it was run: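 T. cruzi (MHOM/BR/00/Y) trypomastigotes from infected L6 rat myoblast cultures infect mouse peritoneal macrophages at 5 parasites:1 macrophage, 37 °C, 5% CO2/air. Compounds in fresh medium 24 h post-infection, 3-fold dilutions, quadruplicate, 3 days. Cultures fixed, Giemsa-stained; proportion of infected macrophages scored.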

Mus musculus [10] = organism: Mus musculus; test: Effective dose against Leishmania donovani (Leishmania donovani) amastigotes in mouse peritoneal macrophages; Toxic to the macrophages; assay type: functional, organism-based
How it was run: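 Mouse peritoneal macrophages in RPMI 1640 + 10% heat-inactivated FCS, 37 °C, 5% CO2, infected with L. donovani (MHOM/ET/69/L82) amastigotes from infected hamster spleens. Compounds added 24 h post-infection in 3-fold dilutions, quadruplicate, for 5 days. Slides methanol-fixed, Giemsa-stained; proportion of infected macrophages scored.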

Mus musculus [11] = organism: Mus musculus; test: Effective dose against Trypanosoma cruzi (Trypanosoma cruzi) trypomastigotes in mouse peritoneal macrophages; Range is 10-30 uM; assay type: functional; details: read-out: ED50 (the source's name)

T1 sequence (P28593 whole entry): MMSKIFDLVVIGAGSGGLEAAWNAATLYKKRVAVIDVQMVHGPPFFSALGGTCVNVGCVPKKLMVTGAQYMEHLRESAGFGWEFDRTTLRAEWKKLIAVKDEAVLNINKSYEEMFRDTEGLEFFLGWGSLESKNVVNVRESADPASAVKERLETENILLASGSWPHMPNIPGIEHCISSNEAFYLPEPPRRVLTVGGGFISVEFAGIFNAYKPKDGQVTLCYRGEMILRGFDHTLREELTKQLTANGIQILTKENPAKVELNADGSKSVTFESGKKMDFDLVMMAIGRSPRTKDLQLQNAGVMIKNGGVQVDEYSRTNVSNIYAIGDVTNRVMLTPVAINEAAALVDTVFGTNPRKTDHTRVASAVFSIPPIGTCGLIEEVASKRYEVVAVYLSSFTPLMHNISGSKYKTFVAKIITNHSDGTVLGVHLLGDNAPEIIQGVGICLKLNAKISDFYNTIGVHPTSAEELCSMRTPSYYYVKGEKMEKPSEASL

CC(=O)N1c2ccccc2Sc2ccc(C(=O)CCl)cc21
IC50 (Trypanothione reductase [1]): 436 µM

OCCN1CCN(CCCN2c3ccccc3Sc3ccc(C(F)(F)F)cc32)CC1 [FLUPHENAZINE]
EC50 (Mus musculus [2]): > 30 µM | EC50 (Trypanosoma brucei [3]): > 30 µM | Ki (Trypanothione reductase [4]): 21.2 µM | IC50 (Trypanothione reductase [1]): 73.7 µM | I50 [5]: Not Active | EC50 (Mus musculus [6]): > 30 µM

CC(=O)c1ccc2c(c1)N(C(C)=O)c1cc(Cl)ccc1S2
EC50 (Mus musculus [2]): > 30 µM | IC50 (Trypanothione reductase [1]): 402 µM | EC50 (Trypanosoma brucei [7]): > 30 µM | EC50 (Mus musculus [6]): > 30 µM

CN(C)CCN1c2ccccc2Sc2ccc(Cl)cc21 [CHOLRPHENETHAZINE]
IC50 (Trypanothione reductase [1]): 150 µM | I50 [5]: Not Active

N=C(N)CCN1c2ccccc2Sc2ccc(Cl)cc21
IC50 (Trypanothione reductase [1]): 307 µM

CC(=O)c1ccc2c(c1)N(C(C)=O)c1cc(C(C)=O)ccc1S2
EC50 (Mus musculus [2]): > 30 µM | IC50 (Trypanothione reductase [1]): 49.1 µM | EC50 (Trypanosoma brucei [7]): > 30 µM | EC50 (Mus musculus [6]): > 30 µM

CO/N=C(/C)c1ccc2c(c1)N(CCCN(C)C)c1ccccc1S2
ED50 (Mus musculus [8]): 10 µM | EC50 (Mus musculus [2]): > 30 µM | IC50 (Trypanothione reductase [1]): 351 µM | EC50 (Mus musculus [6]): > 30 µM

CN(C)CCCN1c2ccccc2Sc2c(Cl)cccc21
EC50 (Mus musculus [2]): 29.5 µM | EC50 (Trypanosoma brucei [3]): 3.01 µM | IC50 (Trypanothione reductase [1]): 765 µM | I50 [5]: Not Active | EC50 (Mus musculus [6]): 48.4 µM

CC(=O)c1ccc2c(c1)N(CCCN(C)C)c1ccccc1S2 [ACEPROMAZINE]
ED50 (Mus musculus [9]): Toxic | IC50 (Trypanothione reductase [1]): 502 µM | EC50 (Trypanosoma brucei [7]): 6.42 µM | ED50 (Mus musculus [10]): Toxic

CN(C)CCCN1c2ccccc2Sc2ccc(C(N)=O)cc21
IC50 (Trypanothione reductase [1]): 458 µM | I50 [5]: Not Active

O=C(CCl)N1c2ccccc2Sc2ccc(Cl)cc21
IC50 (Trypanothione reductase [1]): 862 µM

CCN(CC)CCC(=O)N1c2ccccc2Sc2ccc(Cl)cc21 [CHLORACYZINE]
IC50 (Trypanothione reductase [1]): 802 µM

CN(C)CCCN1c2ccccc2[S+]([O-])c2ccc(Cl)cc21 (centres undefined) [CHLOROPROMAZINE SULFOXIDE]
IC50 (Trypanothione reductase [1]): 76.6 µM | I50 [5]: Not Active

CN(C)CCCN1c2ccccc2Sc2ccc(COc3ccc(C(C)(C)C)cc3)cc21
EC50 (Mus musculus [2]): > 30 µM | EC50 (Trypanosoma brucei [3]): > 30 µM | IC50 (Trypanothione reductase [1]): 161 µM | I50 [5]: Not Active | EC50 (Mus musculus [6]): > 30 µM

CNCCCN1c2ccccc2Sc2ccccc21
IC50 (Trypanothione reductase [1]): 1030 µM | I50 [5]: Not Active

CCN(CC)CCN1c2ccccc2Sc2ccc(Cl)cc21
IC50 (Trypanothione reductase [1]): 81.3 µM | I50 [5]: Not Active

CCN(CC)CC(=O)N1c2ccccc2Sc2ccc(Cl)cc21
IC50 (Trypanothione reductase [1]): 829 µM

CC(=O)c1ccc2c(c1)N(CCCN(C)C)c1cc(Cl)ccc1S2
EC50 (Mus musculus [2]): > 30 µM | IC50 (Trypanothione reductase [1]): 175 µM | EC50 (Trypanosoma brucei [7]): 1.29 µM | EC50 (Mus musculus [6]): 12.1 µM

CCCN1CCN(CCCN2c3ccccc3Sc3ccc(Cl)cc32)CC1
Ki (Trypanothione reductase [4]): 18.7 µM | IC50 (Trypanothione reductase [1]): 95.5 µM | I50 [5]: Not Active

O=C(CBr)N1c2ccccc2Sc2ccc(Cl)cc21
EC50 (Mus musculus [11]): 10 µM | IC50 (Trypanothione reductase [1]): 251 µM | EC50 (Trypanosoma brucei [7]): 0.97 µM | EC50 (Mus musculus [6]): 5.97 µM

O=C(CCC(=O)N1c2ccccc2Sc2ccc(Cl)cc21)NCc1ccccc1
EC50 (Mus musculus [2]): > 30 µM | IC50 (Trypanothione reductase [1]): 188 µM | EC50 (Trypanosoma brucei [7]): > 30 µM | EC50 (Mus musculus [6]): > 30 µM

O=C(CNc1ccccc1)N1c2ccccc2Sc2ccc(Cl)cc21
IC50 (Trypanothione reductase [1]): 256 µM

CCCCCC(=O)c1ccc2c(c1)N(CCCN(C)C)c1ccccc1S2
IC50 (Trypanothione reductase [1]): 171 µM | EC50 (Trypanosoma brucei [7]): > 30 µM

CN(C)C(C)(C)CN1c2ccccc2Sc2ccccc21
IC50 (Trypanothione reductase [1]): 1180 µM | I50 [5]: Not Active

N=C(N)CCN1c2ccccc2Sc2ccccc21
IC50 (Trypanothione reductase [1]): 992 µM

CN(C)CCCN1c2ccccc2Sc2ccc(/C=N/O)cc21
EC50 (Mus musculus [11]): 10 µM | IC50 (Trypanothione reductase [1]): 145 µM | EC50 (Trypanosoma brucei [7]): 7.35 µM | EC50 (Mus musculus [6]): > 30 µM

CN(C)CCCN1c2ccccc2Sc2ccc(Cl)cc21 [CHLORPROMAZINE]
EC50 (Mus musculus [2]): > 10 µM | EC50 (Trypanosoma brucei [3]): 3.69 µM | Ki (Trypanothione reductase [4]): 10.8 µM | IC50 (Trypanothione reductase [1]): 35.4 µM | I50 [5]: Not Active | EC50 (Mus musculus [6]): 4.9 µM

CNCCCN1c2ccccc2Sc2ccc(Cl)cc21 [NOR1-CHLORPROMAZINE]
IC50 (Trypanothione reductase [1]): 126 µM | I50 [5]: Not Active

NCCCN1c2ccccc2Sc2ccccc21
EC50 (Mus musculus [2]): 54.9 µM | EC50 (Trypanosoma brucei [3]): 3.83 µM | IC50 (Trypanothione reductase [1]): 1410 µM | I50 [5]: Not Active | EC50 (Mus musculus [6]): 3.3 µM

CN1CCN(CCCN2c3ccccc3Sc3ccc(C(F)(F)F)cc32)CC1 [TRIFLUOPERAZINE]
Ki (Trypanothione reductase [4]): 23 µM | IC50 (Trypanothione reductase [1]): 72 µM | I50 [5]: Not Active

CN(C)CCCN1c2ccccc2Sc2ccccc21 [PROMAZINE]
Ki (Trypanothione reductase [4]): 59.1 µM | IC50 (Trypanothione reductase [1]): 108 µM | I50 [5]: Not Active

CC(=O)c1ccc2c(c1)N(C(C)=O)c1ccccc1S2
IC50 (Trypanothione reductase [1]): 2810 µM | I50 [5]: Not Active

CC(CN(C)C)CN1c2ccccc2Sc2ccccc21 (centres undefined) [METHYLPROMAZINE]
Ki (Trypanothione reductase [4]): 127 µM | IC50 (Trypanothione reductase [1]): 249 µM | I50 [5]: Not Active

CN(C)CCCN1c2ccccc2Sc2ccc(C(=O)O)cc21
IC50 (Trypanothione reductase [1]): 3910 µM | I50 [5]: Not Active

CN(C)CCCN1c2ccccc2Sc2ccc(CO)cc21
IC50 (Trypanothione reductase [1]): 1190 µM | I50 [5]: Not Active

CN(C)CCCN1c2ccccc2Sc2ccc(CN)cc21
ED50 (Mus musculus [9]): Toxic | IC50 (Trypanothione reductase [1]): 219 µM | EC50 (Trypanosoma brucei [7]): 0.37 µM | ED50 (Mus musculus [10]): Toxic

CCC(=O)c1ccc2c(c1)N(CCCN(C)C)c1ccccc1S2
EC50 (Mus musculus [2]): > 30 µM | IC50 (Trypanothione reductase [1]): 357 µM | EC50 (Trypanosoma brucei [7]): 10.1 µM | EC50 (Mus musculus [6]): > 30 µM

COC(=O)c1ccc2c(c1)N(CCCN(C)C)c1ccccc1S2
IC50 (Trypanothione reductase [1]): 348 µM | I50 [5]: Not Active

CCN(CC)CCCC(=O)N1c2ccccc2Sc2ccc(Cl)cc21
IC50 (Trypanothione reductase [1]): 320 µM

O=C(O)CCC(=O)N1c2ccccc2Sc2ccc(Cl)cc21
IC50 (Trypanothione reductase [1]): 1480 µM

CC(CN1c2ccccc2Sc2ccccc21)N(C)C (centres undefined) [PROMETHAZINE]
Ki (Trypanothione reductase [4]): 216 µM | IC50 (Trypanothione reductase [1]): 271 µM | I50 [5]: Not Active

CCN(CC)CCCCCC(=O)N1c2ccccc2Sc2ccc(Cl)cc21
IC50 (Trypanothione reductase [1]): 457 µM

CCCC(=O)N1c2ccccc2Sc2ccc(Cl)cc21
EC50 (Mus musculus [2]): > 30 µM | IC50 (Trypanothione reductase [1]): 95 µM | EC50 (Trypanosoma brucei [7]): > 30 µM | EC50 (Mus musculus [6]): > 30 µM

CN(C)CCCN1c2ccccc2Sc2ccc(C(F)(F)F)cc21 [TRIFLUPROMAZINE]
EC50 (Trypanosoma brucei [3]): 3.2 µM | Ki (Trypanothione reductase [4]): 30.2 µM | IC50 (Trypanothione reductase [1]): 110 µM | I50 [5]: Not Active
